Measurements taken from ChEMBL document CHEMBL4406825, “Design, synthesis and preliminary bioactivity evaluations of 8-hydroxyquinoline derivatives as matrix metalloproteinase (MMP) inhibitors” (Eur J Med Chem, 2019).
Blank lines part the entries; values can stand above or below the molecule they belong to. The source made the active and inactive calls. No cut-off for these calls is given here.

Tests used:
[1] = molecular target: T1, Matrix metalloproteinase-9 (Homo sapiens, UniProt P14780); assay: Inhibition of recombinant human MMP9 at 10 uM using thiopeptide as substrate preincubated for 30 mins followed by substrate addition and measured every min for 20 mins by colorimetric assay relative to control
Summary of the method: (§1)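 Colorimetric kit assay: human recombinant enzyme plus inhibitor in assay buffer for 30 min at 37 °C, then chromogenic MMP substrate added; A412 recorded each minute over 20 min. Enzyme-free blanks and inhibitor-free controls included.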

[2] = molecular target: T2, 72 kDa type IV collagenase (Homo sapiens, UniProt P08253); assay: Inhibition of recombinant human MMP2 using thiopeptide as substrate preincubated for 30 mins followed by substrate addition and measured every mins for 20 min by colorimetric assay
Target sequence in this assay (P08253 whole entry): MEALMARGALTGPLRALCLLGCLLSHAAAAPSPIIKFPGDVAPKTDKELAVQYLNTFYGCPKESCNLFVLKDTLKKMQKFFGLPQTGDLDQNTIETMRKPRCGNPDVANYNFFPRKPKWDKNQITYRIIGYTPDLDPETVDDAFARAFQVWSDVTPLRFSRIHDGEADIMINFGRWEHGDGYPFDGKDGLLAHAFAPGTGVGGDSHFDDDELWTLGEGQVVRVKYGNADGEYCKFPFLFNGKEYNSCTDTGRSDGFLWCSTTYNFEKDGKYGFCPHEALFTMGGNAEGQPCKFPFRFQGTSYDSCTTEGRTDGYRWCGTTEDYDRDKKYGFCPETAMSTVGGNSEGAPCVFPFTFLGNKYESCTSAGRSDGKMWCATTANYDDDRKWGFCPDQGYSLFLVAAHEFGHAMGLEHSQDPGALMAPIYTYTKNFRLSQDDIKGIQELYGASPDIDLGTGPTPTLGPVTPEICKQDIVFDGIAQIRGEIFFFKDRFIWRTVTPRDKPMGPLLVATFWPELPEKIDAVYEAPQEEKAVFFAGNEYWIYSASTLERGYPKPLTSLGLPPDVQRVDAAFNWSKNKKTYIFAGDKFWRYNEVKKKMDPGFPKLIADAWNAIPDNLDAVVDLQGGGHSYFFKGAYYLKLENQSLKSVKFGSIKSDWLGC

[3] = molecular target: T1, Matrix metalloproteinase-9; assay: Inhibition of recombinant human MMP9 using thiopeptide as substrate preincubated for 30 mins followed by substrate addition and measured every min for 20 mins by colorimetric assay
[4] = molecular target: T2, 72 kDa type IV collagenase; assay: Inhibition of recombinant human MMP2 at 10 uM using thiopeptide as substrate preincubated for 30 mins followed by substrate addition and measured every min for 20 mins by colorimetric assay relative to control; summary of the method: as §1
Target sequence in this assay (P08253 110-660 limits assumed): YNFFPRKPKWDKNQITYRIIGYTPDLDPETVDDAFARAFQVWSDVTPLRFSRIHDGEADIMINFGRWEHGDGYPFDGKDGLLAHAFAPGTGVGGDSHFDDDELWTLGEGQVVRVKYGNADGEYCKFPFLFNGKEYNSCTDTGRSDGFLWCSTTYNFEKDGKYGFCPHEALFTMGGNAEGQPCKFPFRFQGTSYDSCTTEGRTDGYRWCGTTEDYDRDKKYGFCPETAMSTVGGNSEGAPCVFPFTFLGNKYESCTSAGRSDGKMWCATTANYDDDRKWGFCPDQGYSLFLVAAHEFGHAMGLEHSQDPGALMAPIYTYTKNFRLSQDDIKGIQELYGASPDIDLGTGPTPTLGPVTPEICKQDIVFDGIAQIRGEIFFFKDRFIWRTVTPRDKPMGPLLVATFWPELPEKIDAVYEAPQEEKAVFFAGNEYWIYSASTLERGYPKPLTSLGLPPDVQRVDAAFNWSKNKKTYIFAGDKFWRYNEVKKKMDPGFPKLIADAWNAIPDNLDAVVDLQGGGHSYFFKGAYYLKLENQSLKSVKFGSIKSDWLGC

[5] = system: KG-1; assay: Antiproliferative activity against human KG1 cells assessed as reduction in cell viability incubated for 48 hrs by MTT assay; assay type: functional, cell-based; conditions: KG-1, 48 h
Summary of the method: (§2)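 Cells grown in RPMI1640 with 10% FBS at 37°C, 5% CO2; seeded at 4000-5000 cells/well for 8 h, then exposed to a range of compound concentrations for 48 h. MTT added for 4 h, formazan dissolved in DMSO, absorbance at 570 nm; IC50 calculated from inhibition ratios.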

[6] = system: A549; assay: Antiproliferative activity against human A549 cells assessed as reduction in cell viability incubated for 48 hrs by MTT assay; assay type: functional, cell-based; conditions: A549, 48 h; summary of the method: as §2
[7] = system: HL-60; assay: Antiproliferative activity against human HL60 cells assessed as reduction in cell viability incubated for 48 hrs by MTT assay; assay type: functional, cell-based; conditions: HL-60, 48 h; summary of the method: as §2
[8] = system: K562; assay: Antiproliferative activity against human K562 cells assessed as reduction in cell viability incubated for 48 hrs by MTT assay; assay type: functional, cell-based; conditions: K562, 48 h; summary of the method: as §2
[9] = system: MCF7; assay: Antiproliferative activity against human MCF7 cells assessed as reduction in cell viability incubated for 48 hrs by MTT assay; assay type: functional, cell-based; conditions: MCF7, 48 h; summary of the method: as §2
[10] = system: PC-3; assay: Antiproliferative activity against human PC3 cells assessed as reduction in cell viability incubated for 48 hrs by MTT assay; assay type: functional, cell-based; conditions: PC-3, 48 h; summary of the method: as §2
[11] = system: HUVEC; assay: Cytotoxicity against HUVEC assessed as reduction in cell viability incubated for 48 hrs by MTT assay; assay type: cell-based; conditions: Homo sapiens; summary of the method: as §2
[12] = system: A549; assay: Induction of apoptosis in human A549 cells assessed as early apoptotic cells at 5 uM incubated for 48 hrs by annexin V FITC and propidium iodide based flow cytometry (reference value: 2.15 %); assay type: functional
Summary of the method: (§3)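 A549 cells (1×10^5 cells/mL) treated 48 h at 0, 1, 5 or 10 µM; harvested, washed in cold PBS, resuspended in binding buffer with annexin V-FITC and PI, 15 min at room temperature in the dark, then analysed by flow cytometry.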

[13] = system: A549; assay: Induction of apoptosis in human A549 cells assessed as viable cells at 10 uM incubated for 48 hrs by annexin V FITC and propidium iodide based flow cytometry (reference value: 94.7 %); assay type: functional; conditions: A549, 48 h, read-out: Activity; summary of the method: as §3
[14] = system: A549; assay: Induction of apoptosis in human A549 cells assessed as necrotic cells at 1 uM incubated for 48 hrs by annexin V FITC and propidium iodide based flow cytometry (reference value: 0.02 %); assay type: functional; summary of the method: as §3
[15] = system: A549; assay: Induction of apoptosis in human A549 cells assessed as late apoptotic cells at 10 uM incubated for 48 hrs by annexin V FITC and propidium iodide based flow cytometry (reference value: 3.11 %); assay type: functional; summary of the method: as §3
[16] = system: A549; assay: Induction of apoptosis in human A549 cells assessed as viable cells at 1 uM incubated for 48 hrs by annexin V FITC and propidium iodide based flow cytometry (reference value: 94.7 %); assay type: functional; conditions: A549, 48 h, read-out: Activity; summary of the method: as §3
[17] = system: A549; assay: Induction of apoptosis in human A549 cells assessed as early apoptotic cells at 1 uM incubated for 48 hrs by annexin V FITC and propidium iodide based flow cytometry (reference value: 2.15 %); assay type: functional; summary of the method: as §3
[18] = system: A549; assay: Induction of apoptosis in human A549 cells assessed as late apoptotic cells at 1 uM incubated for 48 hrs by annexin V FITC and propidium iodide based flow cytometry (reference value: 3.11 %); assay type: functional; summary of the method: as §3
[19] = system: A549; assay: Inhibition of cell migration in human A549 cells at 1 to 10 uM incubated for 24 hrs by crystal violet staining based transwell migration assay; assay type: functional
Summary of the method: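 A549 cells pretreated 24 h with compound (1, 5, 10 µM), harvested into serum-free RPMI1640; 30,000 cells placed in upper transwell chamber, lower chamber RPMI1640 + 10% FBS as chemoattractant. Migration 24 h at 37°C, 5% CO2; cells fixed MeOH/acetic acid (3:1), upper side wiped, underside stained 0.1% crystal violet and counted. Three repeats, mean ± SEM.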

[20] = system: A549; assay: Induction of apoptosis in human A549 cells assessed as early apoptotic cells at 10 uM incubated for 48 hrs by annexin V FITC and propidium iodide based flow cytometry (reference value: 2.15 %); assay type: functional; summary of the method: as §3
[21] = system: A549; assay: Induction of apoptosis in human A549 cells assessed as viable cells at 5 uM incubated for 48 hrs by annexin V FITC and propidium iodide based flow cytometry (reference value: 94.7 %); assay type: functional; conditions: A549, 48 h, read-out: Activity; summary of the method: as §3
[22] = system: A549; assay: Induction of apoptosis in human A549 cells assessed as late apoptotic cells at 5 uM incubated for 48 hrs by annexin V FITC and propidium iodide based flow cytometry (reference value: 3.11 %); assay type: functional; summary of the method: as §3
[23] = system: HUVEC; assay: Antiangiogenic activity in HUVEC assessed as inhibition of tuber formation at 10 uM incubated for 24 hrs by matrigel-based inverted microscopy; assay type: functional, cell-based; conditions: Homo sapiens
Summary of the method: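 HUVEC treated with compound for 24 h in serum-free RPMI1640, harvested and layered onto undiluted matrigel polymerized 2 h at 37°C; after 6 h cell organization examined by inverted microscope, with mesh number counted as the angiogenesis read-out. Tested at 10 µM.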

[24] = system: A549; assay: Induction of apoptosis in human A549 cells assessed as necrotic cells at 10 uM incubated for 48 hrs by annexin V FITC and propidium iodide based flow cytometry (reference value: 0.02 %); assay type: functional; summary of the method: as §3
[25] = system: A549; assay: Induction of apoptosis in human A549 cells assessed as necrotic cells at 5 uM incubated for 48 hrs by annexin V FITC and propidium iodide based flow cytometry (reference value: 0.02 %); assay type: functional; summary of the method: as §3

T1 sequence (P14780 whole entry): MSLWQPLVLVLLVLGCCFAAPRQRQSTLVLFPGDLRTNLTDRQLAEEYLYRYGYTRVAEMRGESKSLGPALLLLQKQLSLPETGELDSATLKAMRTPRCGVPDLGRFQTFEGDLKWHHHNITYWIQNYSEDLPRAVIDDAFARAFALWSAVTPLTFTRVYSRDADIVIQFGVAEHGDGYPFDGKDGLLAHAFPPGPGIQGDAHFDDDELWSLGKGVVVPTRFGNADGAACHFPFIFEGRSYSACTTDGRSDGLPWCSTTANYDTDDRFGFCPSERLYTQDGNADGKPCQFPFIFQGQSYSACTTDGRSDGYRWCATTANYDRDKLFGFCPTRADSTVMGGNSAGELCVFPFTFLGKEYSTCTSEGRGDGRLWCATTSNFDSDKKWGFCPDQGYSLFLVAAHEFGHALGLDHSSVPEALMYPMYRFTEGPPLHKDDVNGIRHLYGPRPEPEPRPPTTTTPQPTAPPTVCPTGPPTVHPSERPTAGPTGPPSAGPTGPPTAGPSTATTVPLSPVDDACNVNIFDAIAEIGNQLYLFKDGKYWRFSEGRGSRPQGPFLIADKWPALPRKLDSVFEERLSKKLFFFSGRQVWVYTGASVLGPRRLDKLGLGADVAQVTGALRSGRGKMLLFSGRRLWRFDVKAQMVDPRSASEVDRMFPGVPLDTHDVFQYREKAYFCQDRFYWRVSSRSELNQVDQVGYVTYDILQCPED

inhibition [1]: 42.9% | IC50 [2]: > 10 µM | IC50 [3]: > 10 µM
SMILES: O=C(CNCc1ccc(O)c2ncccc12)Nc1ccccc1

inhibition [4]: 61% | inhibition [1]: 67.8% | IC50 [2]: 8.8 µM | IC50 [3]: 5.3 µM
SMILES: Cc1[nH]c2ccccc2c1CCNC(=O)CCCCNCc1ccc(O)c2ncccc12

inhibition [4]: 56% | inhibition [1]: 55% | IC50 [2]: 8.8 µM | IC50 [3]: 6 µM
SMILES: O=C(CCCCCNCc1ccc(O)c2ncccc12)Nc1ccccc1

inhibition [4]: 44.8% | inhibition [1]: 12.3% | IC50 [2]: > 10 µM | IC50 [3]: > 10 µM
SMILES: Cc1[nH]c2ccccc2c1CCNC(=O)CCCNCc1ccc(O)c2ncccc12

inhibition [4]: 100% | inhibition [1]: 99.9% | IC50 [6]: 13 µM | IC50 [7]: 1.9 µM | IC50 [8]: 2.9 µM | IC50 [9]: 7.4 µM | IC50 [10]: 8.4 µM | IC50 [2]: 3 µM | IC50 [3]: 3.6 µM
SMILES: O=C(CCCCNCc1cc(Cl)c2cccnc2c1O)Nc1ccccc1
IC50 [5]: 1.6 µM | IC50 [11]: > 50 µM

inhibition [1]: 24.3% | IC50 [2]: > 10 µM | IC50 [3]: > 10 µM
SMILES: O=C(CCCCCN1C(=O)c2ccccc2S1(=O)=O)Nc1ccc(O)c2ncccc12

IC50 [2]: > 10 µM | IC50 [3]: > 10 µM
SMILES: Cc1nc2ccccc2n1CCCCC(=O)Nc1ccc(O)c2ncccc12

inhibition [4]: 50.1% | IC50 [2]: > 10 µM | IC50 [3]: > 10 µM
SMILES: O=C(CCCN1C(=O)c2ccccc2S1(=O)=O)Nc1ccc(O)c2ncccc12

inhibition [4]: 49.8% | inhibition [1]: 11.3% | IC50 [2]: > 10 µM | IC50 [3]: > 10 µM
SMILES: Cc1[nH]c2ccccc2c1CCNC(=O)CCNCc1ccc(O)c2ncccc12

IC50 [2]: > 10 µM | IC50 [3]: > 10 µM
SMILES: O=C(CCN1C(=O)c2ccccc2S1(=O)=O)Nc1ccc(O)c2ncccc12

inhibition [4]: 54.5% | inhibition [1]: 83.9% | IC50 [2]: 5.7 µM | IC50 [3]: 5.1 µM
SMILES: O=C(CCCNCc1ccc(O)c2ncccc12)Nc1ccccc1

inhibition [1]: 73.9% | IC50 [2]: > 10 µM | IC50 [3]: > 10 µM
SMILES: Cc1[nH]c2ccccc2c1CCNC(=O)CCNCc1cc(Cl)c2cccnc2c1O

inhibition [4]: 100% | inhibition [1]: 98.9% | IC50 [6]: 9.7 µM | IC50 [7]: 1.3 µM | IC50 [8]: 1.7 µM | IC50 [9]: 13 µM | IC50 [10]: 1.9 µM | IC50 [2]: 3.3 µM | IC50 [3]: 3.5 µM
SMILES: O=C(CCNCc1cc(Cl)c2cccnc2c1O)Nc1ccccc1
IC50 [5]: 1.1 µM | IC50 [11]: > 50 µM

IC50 [6]: 51 µM | IC50 [7]: 4.6 µM | IC50 [8]: 3.6 µM | IC50 [9]: 42 µM | IC50 [10]: 18 µM | IC50 [2]: 8.8 µM | IC50 [3]: 11 µM
SMILES: O=S(=O)(Nc1ccc(O)c2ncccc12)c1ccc(F)cc1
Activity [12]: 19.8% | viability at 10 µM [13]: 73.1% | IC50 [5]: 4.6 µM | Activity [14]: 0.032% | Activity [15]: 6.57% | viability at 1 µM [16]: 79.5% | Activity [17]: 14.4% | Activity [18]: 6.11% | inhibition [19]: Active | Activity [20]: 20.2% | IC50 [11]: > 50 µM | viability at 5 µM [21]: 74.6% | Activity [22]: 5.49% | inhibition [23]: Active | Activity [24]: 0.11% | Activity [25]: 0.017%

inhibition [4]: 67.8% | inhibition [1]: 100% | IC50 [2]: 7.6 µM | IC50 [3]: 3.1 µM
SMILES: Cc1[nH]c2ccccc2c1CCNC(=O)CCCCNCc1cc(Cl)c2cccnc2c1O
